Calls of active or inactive are those of the source. The calls are words filed in the database; no cut-off is given here.
Tests used:
NCI-H1975 [1] = test: Cytotoxicity against human NCI-H1975 cells incubated for 72 hrs by MTT assay; assay type: functional, cell-based; settings: NCI-H1975, 72 h
How it was run: (§1)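 Cells seeded at 4000/well, incubated overnight, then exposed to a range of concentrations, or DMSO vehicle, for 72 h. MTT (5 mg/mL solution) added for 4 h and formazan dissolved in DMSO. Absorbance read at 570 nm, and IC50 derived from the curves. Tumor lines were grown in RPMI 1640; HUVEC, HaCaT and LO2 were grown in DMEM, each with 10% FBS at 37 °C and 5% CO2.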

[2] = Cytotoxicity against human HaCaT cells incubated for 72 hrs by MTT assay; assay type: toxicity, cell-based; how it was run: as §1
[3] = Cytotoxicity against human L02 cells incubated for 72 hrs by MTT assay; assay type: toxicity, cell-based; how it was run: as §1
SW-620 = test: Cytotoxicity against human SW-620 cells incubated for 72 hrs by MTT assay; assay type: functional, cell-based; settings: SW-620, 72 h; how it was run: as §1
HT-29 = test: Cytotoxicity against human HT-29 cells incubated for 72 hrs by MTT assay; assay type: functional, cell-based; settings: HT-29, 72 h; how it was run: as §1
MDA-MB-231 = test: Cytotoxicity against human MDA-MB-231 cells incubated for 72 hrs by MTT assay; assay type: functional, cell-based; settings: MDA-MB-231, 72 h; how it was run: as §1
[4] = Cytotoxicity against HUVEC incubated for 72 hrs by MTT assay; assay type: toxicity, cell-based; settings: human, HUVEC cells; how it was run: as §1
HCT-116 = test: Cytotoxicity against human HCT-116 cells incubated for 72 hrs by MTT assay; assay type: functional, cell-based; settings: HCT-116, 72 h; how it was run: as §1
[5] = Octanol-water partition coefficient, logD of the compound in PBS at pH 7.4 by liquid chromatography based mass spectrometric analysis; assay type: physicochemical
How it was run: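 Shake-flask method: 3.0 mg compound dissolved in PBS-saturated n-octanol and rotated 24 h at room temperature. The octanol phase was then mixed with octanol-saturated PBS, rotated another 24 h and centrifuged. Both phases quantified by LC-MS against a standard curve, and log P = log(C octanol/C water).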

NCI-H460 [6] = test: Cytotoxicity against human NCI-H460 cells incubated for 72 hrs by MTT assay; assay type: functional, cell-based; settings: NCI-H460, 72 h; how it was run: as §1
NCI-H460 [7] = test: Induction of apoptosis in human NCI-H460 cells assessed as necrotic cells at 0.1 uM measured after 48 hrs by Annexin V-FITC/PI staining method (reference value: 1.59%); assay type: functional
NCI-H460 [8] = test: Induction of apoptosis in human NCI-H460 cells assessed as early apoptotic cells at 0.1 uM measured after 48 hrs by Annexin V-FITC/PI staining method (reference value: 3.46%); assay type: functional
[9] = Toxicity in BALB/c nude mouse xenografted with human NCI-H1975 cells assessed as decreased spermatogenic cells at 0.2 mg/kg administered ip, qd for 2 weeks; settings: in vivo, 336 h
NCI-H460 [10] = test: Induction of apoptosis in human NCI-H460 cells assessed as necrotic cells at 0.01 uM measured after 48 hrs by Annexin V-FITC/PI staining method (reference value: 1.59%); assay type: functional
NCI-H460 [11] = test: Induction of apoptosis in human NCI-H460 cells assessed as viable cells at 0.1 uM measured after 48 hrs by Annexin V-FITC/PI staining method (reference value: 86.4%); assay type: functional; settings: read-out: Activity
[12] = Toxicity in BALB/c nude mouse xenografted with human NCI-H1975 cells assessed as morphological change in heart at 0.2 mg/kg administered ip, qd for 2 weeks; settings: in vivo, 336 h
[13] = Toxicity in BALB/c nude mouse xenografted with human NCI-H1975 cells assessed as reduction of cytoplasmic nuclei at 0.2 mg/kg administered ip, qd for 2 weeks; settings: in vivo, 336 h
NCI-H460 [14] = test: Induction of apoptosis in human NCI-H460 cells assessed as early apoptotic cells at 0.01 uM measured after 48 hrs by Annexin V-FITC/PI staining method (reference value: 3.46%); assay type: functional
[15] = Toxicity in BALB/c nude mouse xenografted with human NCI-H1975 cells assessed as morphological change in liver at 0.2 mg/kg administered ip, qd for 2 weeks; settings: in vivo, 336 h
NCI-H460 [16] = test: Induction of apoptosis in human NCI-H460 cells assessed as late apoptotic cells at 1 uM measured after 48 hrs by Annexin V-FITC/PI staining method (reference value: 8.57%); assay type: functional
NCI-H460 [17] = test: Down regulation of RNA polymerase II in human NCI-H460 cells measured after 48 hrs by Western blotting analysis; assay type: functional, cell-based
How it was run: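 NCI-H460 cells treated for 48 h, harvested by trypsinization and lysed on ice in NP-40 buffer (50 mmol/L Tris pH 8.0, 150 mmol/L NaCl, 1% NP-40). Protein quantified by BCA and resolved by SDS-PAGE. Blots probed for RNA Pol II (1:1000), with GAPDH as loading control, and detected by chemiluminescence.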

NCI-H460 [18] = test: Induction of apoptosis in human NCI-H460 cells assessed as viable cells at 0.01 uM measured after 48 hrs by Annexin V-FITC/PI staining method (reference value: 86.4%); assay type: functional; settings: read-out: Activity
NCI-H460 [19] = test: Induction of apoptosis in human NCI-H460 cells assessed as late apoptotic cells at 0.1 uM measured after 48 hrs by Annexin V-FITC/PI staining method (reference value: 8.57%); assay type: functional
NCI-H1975 [20] = test: Antitumor activity against human NCI-H1975 cells xenografted in BALB/c nude mouse assessed as tumor growth inhibition at 0.2 mg/kg, ip, qd for 2 weeks relative to control; settings: NCI-H1975, 336 h, read-out: TGI
NCI-H460 [21] = test: Induction of apoptosis in human NCI-H460 cells assessed as viable cells at 1 uM measured after 48 hrs by Annexin V-FITC/PI staining method (reference value: 86.4%); assay type: functional; settings: read-out: Activity
[22] = Toxicity in BALB/c nude mouse xenografted with human NCI-H1975 cells assessed as irregular spermatogenic tubules at 0.2 mg/kg administered ip, qd for 2 weeks; settings: in vivo, 336 h
NCI-H460 [23] = test: Induction of apoptosis in human NCI-H460 cells assessed as late apoptotic cells at 0.01 uM measured after 48 hrs by Annexin V-FITC/PI staining method (reference value: 8.57%); assay type: functional
[24] = Toxicity in BALB/c nude mouse xenografted with human NCI-H1975 cells assessed as degeneration of inter tube connective tissue at 0.2 mg/kg administered ip, qd for 2 weeks; settings: in vivo, 336 h
[25] = Stability in mouse serum measured after 8 hrs by HPLC analysis; assay type: ADME, cell-free
NCI-H460 [26] = test: Induction of apoptosis in human NCI-H460 cells assessed as necrotic cells at 1 uM measured after 48 hrs by Annexin V-FITC/PI staining method (reference value: 1.59%); assay type: functional
[27] = Toxicity in BALB/c nude mouse xenografted with human NCI-H1975 cells assessed as morphological change in lung at 0.2 mg/kg administered ip, qd for 2 weeks; settings: in vivo, 336 h
NCI-H460 [28] = test: Induction of ROS accumulation in human NCI-H460 cells measured upto 100 nM after 42 to 48 hrs by DCFH-DA staining based flow cytometric analysis; assay type: functional, cell-based; settings: time 42-48 hrs
How it was run: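 NCI-H460 cells exposed for 42 h or 48 h, then suspended in 1% BSA DPBS. DCFH-DA (from a 10 mM stock) added and incubated 30 min in the dark, followed by washing. DCF fluorescence taken from flow-cytometry histograms and expressed as percentage relative to untreated control.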

NCI-H460 [29] = test: Induction of mitochondrial membrane potential loss in human NCI-H460 cells by flow cytometric analysis; assay type: functional, cell-based
How it was run: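 Treated NCI-H460 cells suspended in 1% BSA DPBS and stained with TMRE (from a 1 mM stock) for 20 min in the dark. Cells then washed and resuspended in 1% BSA DPBS. Relative TMRE fluorescence intensity taken as the readout of membrane potential.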

NCI-H460 [30] = test: Induction of apoptosis in human NCI-H460 cells assessed as early apoptotic cells at 1 uM measured after 48 hrs by Annexin V-FITC/PI staining method (reference value: 3.46%); assay type: functional
[31] = Toxicity in BALB/c nude mouse xenografted with human NCI-H1975 cells assessed as reduction of cytoplasmic vacuoles at 0.2 mg/kg administered ip, qd for 2 weeks; settings: in vivo, 336 h
[32] = Toxicity in BALB/c nude mouse xenografted with human NCI-H1975 cells assessed as morphological change in kidney at 0.2 mg/kg administered ip, qd for 2 weeks; settings: in vivo, 336 h

With `CC(C)[C@]12O[C@H]1[C@@H]1O[C@]13[C@]1(O[C@H]1C[C@H]1C4=C(CC[C@@]13C)C(=O)OC4)[C@@H]2OC(=O)CCC(=O)O[C@@H]1O[C@H](CO)[C@@H](O)[C@H](O)[C@H]1O` the IC50 (NCI-H1975 [1]) was 1.86 µM, the IC50 at 72 h [2] was 1.63 µM and the IC50 at 72 h [3] was 1.38 µM. The IC50 (SW-620) was 5.51 µM, the IC50 (HT-29) was 2.89 µM and the IC50 (MDA-MB-231) was 2.28 µM. The IC50 at 72 h [4] was 8.14 µM, the IC50 (HCT-116) was 2.35 µM and the logD [5] was -0.558. For the same molecule, the IC50 (NCI-H460 [6]) was 2.72 µM.
In the case of `CC(C)[C@]12O[C@H]1[C@@H]1O[C@]13[C@]1(O[C@H]1C[C@H]1C4=C(CC[C@@]13C)C(=O)OC4)[C@@H]2O` [TRIPTOLIDE], the Activity (NCI-H460 [7]) is reported as 3.85%, the Activity (NCI-H460 [8]) is reported as 42.2% and the Activity [9] is reported as “Toxic”. The Activity (NCI-H460 [10]) was 2.2%, the viability at 0.1 µM (NCI-H460 [11]) was 29.5% and the Activity [12] was “Non-Toxic”. The IC50 (NCI-H1975 [1]) was 0.002 µM, the IC50 at 72 h [2] was 0.027 µM and the Activity [13] was “Toxic”. The Activity (NCI-H460 [14]) was 6.84%, the Activity [15] was “Non-Toxic” and the Activity (NCI-H460 [16]) was 5.7%. The IC50 at 72 h [3] was 0.016 µM, the Activity (NCI-H460 [17]) was “Active” and the viability at 0.01 µM (NCI-H460 [18]) was 87.8%. For the same molecule, the IC50 (SW-620) was 0.163 µM, the Activity (NCI-H460 [19]) was 24.4% and the inhibition in vivo at 0.2 mg/kg (NCI-H1975 [20]) was 28.6%. For the same molecule, the IC50 (HT-29) was 0.047 µM, the IC50 (MDA-MB-231) was 0.051 µM and the viability at 1 µM (NCI-H460 [21]) was 25.1%. For the same molecule, the Activity [22] was “Toxic”, the IC50 at 72 h [4] was 0.044 µM and the Activity (NCI-H460 [23]) was 3.17%. For the same molecule, the IC50 (HCT-116) was 0.046 µM, the Activity [24] was “Toxic” and the Stability [25] was “Unstable”. The logD [5] was -0.56, the Activity (NCI-H460 [26]) was 2.34% and the Activity [27] was “Non-Toxic”. The IC50 (NCI-H460 [6]) was 0.014 µM, the Activity (NCI-H460 [28]) was “Active” and the Activity (NCI-H460 [29]) was “Active”. For the same molecule, the Activity (NCI-H460 [30]) was 56.8%, the Activity [31] was “Toxic” and the Activity [32] was “Non-Toxic”.
Molecule `CC(C)[C@]12O[C@H]1[C@@H]1O[C@]13[C@]1(O[C@H]1C[C@H]1C4=C(CC[C@@]13C)C(=O)OC4)[C@@H]2OC(=O)CCC(=O)O[C@H]1O[C@H](CO)[C@@H](O)[C@H](O)[C@H]1O` has an IC50 (NCI-H1975 [1]) of 3.42 µM, an IC50 at 72 h [2] of 4.29 µM and an IC50 at 72 h [3] of 2.15 µM. The IC50 (SW-620) was 3.85 µM, the IC50 (HT-29) was 5.37 µM and the IC50 (MDA-MB-231) was 4.42 µM. The IC50 at 72 h [4] was 5.68 µM, the IC50 (HCT-116) was 1.9 µM and the IC50 (NCI-H460 [6]) was 4.08 µM.
`CC(C)[C@]12O[C@H]1[C@@H]1O[C@]13[C@]1(O[C@H]1C[C@H]1C4=C(CC[C@@]13C)C(=O)OC4)[C@@H]2OC(=O)CCC(=O)O[C@H]1[C@H](O)[C@@H](O)C(O)O[C@@H]1CO` (stereo not given in full) showed an IC50 (NCI-H1975 [1]) of 2.51 µM, an IC50 at 72 h [2] of 4.75 µM and an IC50 at 72 h [3] of 1.8 µM. It also gave an IC50 (SW-620) of 11 µM, an IC50 (HT-29) of 4.08 µM and an IC50 (MDA-MB-231) of 5.61 µM. The IC50 at 72 h [4] was 2.36 µM, the IC50 (HCT-116) was 4.47 µM and the logD [5] was -0.331. It also gave an IC50 (NCI-H460 [6]) of 3.06 µM.
